Laboratory results: article PMC3131532 (Chemistry & biology, 2011)

Legend:
PfSENP1 [1] = molecular target: T1, PfSENP1 (Plasmodium falciparum, UniProt Q8I583); test: PfSUMO-pro cleavage assay with recombinant PfSENP1; format: biochemical; details: gel assay; VEA-260 0–200 µM; JCP analogs 0–300 µM; NEM 10 mM
How it was run: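 Recombinant PfSENP1, His6-tagged (imidazole-eluted) or untagged (released from CPD fusion with 100 µM InsP6), expressed in E. coli BL21(DE3) for 3 hr at 30°C after 0.1 mM IPTG induction. Enzyme pretreated with test compound or 10 mM N-ethylmaleimide; for the 0–200 µM series, PfSENP1 was 100 nM. PfSUMO-pro then added; reactions run on SDS-PAGE with Coomassie-type staining. No-enzyme substrate lane served as control.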

[2] = test system: PfSENP activity in parasite lysates; test: PfSUMO-pro processing assay in parasite lysates; format: biochemical, Plasmodium falciparum; details: mixed stage lysates; VEA-260 0–200 µM; NEM 10 mM; hSUMO-VS 10 µM
How it was run: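 Soluble mixed-stage parasite lysate was pretreated with test compound, NEM or hSUMO-VS, then given PfSUMO-pro substrate. For the library screen, 10 µg lysate was preincubated 30 min at room temperature with 100 µM (final) test compound from a DMSO stock. PfSUMO-pro was then added at 10 µM final for 1 h at 37°C. Reactions were quenched with SDS loading dye, resolved by SDS-PAGE and stained with Gelcode Blue. Controls were DMSO-treated lysate and substrate without lysate.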

falcipains 1/2/3 = test: Competition for labeling with activity-based probes; format: biochemical, Plasmodium falciparum; details: mixed-stage lysates; VEA-260 0–250 µM
How it was run: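 Mixed-stage P. falciparum total lysates were pretreated with test compound (0–250 µM), or with unlabelled DCG-04 (100 µM) as a competition control, then labelled with 125I-DCG-04. Proteins were resolved by SDS-PAGE, and residual probe labelling was read by autoradiography.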

PfSENP1 [3] = molecular target: T1, PfSENP1; test: Reversibility of PfSENP1 inhibition; format: biochemical; details: 200 µM inhibitor, 2 hr 37°C, then dilution and Ni-NTA enrichment
How it was run: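 PfSENP1 (200 nM) exposed to test compound (200 µM), N-ethylmaleimide (10 mM) or DMSO for 2 hr at 37°C. Input sample taken. Treated enzyme then diluted, recaptured on Ni2+-NTA and eluted with 300 mM imidazole. Input and eluate each added to PfSUMO-pro; cleavage resolved by SDS-PAGE with protein stain.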

hSENP2 = molecular target: T2, hSENP2 (Homo sapiens, UniProt Q9HC62); test: SENP fluorogenic substrate; format: biochemical; details: read-out: IC50 hSENP2; substrate QTGG-AFC
T2 sequence (Q9HC62 1-589): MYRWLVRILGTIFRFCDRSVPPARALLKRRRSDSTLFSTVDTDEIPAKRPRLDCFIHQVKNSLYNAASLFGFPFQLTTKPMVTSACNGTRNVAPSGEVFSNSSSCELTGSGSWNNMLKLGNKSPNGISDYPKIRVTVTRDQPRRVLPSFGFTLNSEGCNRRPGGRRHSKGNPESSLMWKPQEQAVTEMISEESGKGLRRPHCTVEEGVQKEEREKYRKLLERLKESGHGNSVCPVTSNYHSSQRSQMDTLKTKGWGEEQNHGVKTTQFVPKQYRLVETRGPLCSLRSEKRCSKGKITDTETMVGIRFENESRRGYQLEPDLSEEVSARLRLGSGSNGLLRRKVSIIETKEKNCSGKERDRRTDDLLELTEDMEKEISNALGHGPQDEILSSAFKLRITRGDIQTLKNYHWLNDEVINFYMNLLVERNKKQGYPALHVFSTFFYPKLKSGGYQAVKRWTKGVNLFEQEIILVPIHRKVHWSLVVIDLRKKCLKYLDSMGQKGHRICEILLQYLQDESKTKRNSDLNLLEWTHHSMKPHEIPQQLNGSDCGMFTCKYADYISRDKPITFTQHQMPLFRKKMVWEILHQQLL

PfSENP1 [4] = molecular target: T1, PfSENP1; test: SENP fluorogenic substrate; format: biochemical; details: read-out: IC50 PfSENP1; substrate QTGG-AFC
hSENP6 = molecular target: T3, hSENP6 (Homo sapiens, UniProt Q9GZR1); test: SENP fluorogenic substrate; format: biochemical; details: read-out: IC50 hSENP6; substrate LRGG-AFC
T3 sequence (Q9GZR1 1-1112): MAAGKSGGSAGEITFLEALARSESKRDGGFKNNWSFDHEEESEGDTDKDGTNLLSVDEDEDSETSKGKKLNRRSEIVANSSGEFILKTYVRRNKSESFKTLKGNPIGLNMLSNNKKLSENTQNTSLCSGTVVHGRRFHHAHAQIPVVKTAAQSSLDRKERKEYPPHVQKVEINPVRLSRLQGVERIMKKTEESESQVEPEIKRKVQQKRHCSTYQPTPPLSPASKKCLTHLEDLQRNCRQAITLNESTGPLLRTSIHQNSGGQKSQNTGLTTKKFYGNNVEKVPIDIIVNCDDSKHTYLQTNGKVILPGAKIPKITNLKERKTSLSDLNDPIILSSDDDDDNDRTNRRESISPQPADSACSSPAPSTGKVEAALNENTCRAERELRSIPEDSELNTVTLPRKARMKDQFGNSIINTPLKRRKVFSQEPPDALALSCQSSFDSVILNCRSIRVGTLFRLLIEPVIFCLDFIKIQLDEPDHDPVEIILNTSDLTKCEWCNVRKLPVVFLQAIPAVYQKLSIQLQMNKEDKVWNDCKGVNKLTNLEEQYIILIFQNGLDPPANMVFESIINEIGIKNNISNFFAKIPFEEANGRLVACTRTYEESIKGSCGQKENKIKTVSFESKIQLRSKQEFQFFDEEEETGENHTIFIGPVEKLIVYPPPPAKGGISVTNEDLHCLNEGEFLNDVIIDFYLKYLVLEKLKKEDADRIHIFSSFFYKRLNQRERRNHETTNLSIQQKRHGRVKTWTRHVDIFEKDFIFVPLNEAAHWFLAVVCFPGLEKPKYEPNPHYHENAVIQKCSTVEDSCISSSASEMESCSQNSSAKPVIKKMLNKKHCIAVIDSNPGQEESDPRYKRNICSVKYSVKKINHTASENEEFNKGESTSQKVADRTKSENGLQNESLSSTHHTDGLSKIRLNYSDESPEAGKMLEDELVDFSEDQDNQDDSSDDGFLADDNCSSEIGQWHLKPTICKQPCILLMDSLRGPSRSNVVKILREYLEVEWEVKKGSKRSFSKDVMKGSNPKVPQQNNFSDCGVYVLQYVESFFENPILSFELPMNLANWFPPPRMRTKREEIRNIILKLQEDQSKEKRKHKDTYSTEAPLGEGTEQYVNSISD

UCH-L3 = molecular target: T4, UCH-L3 (Homo sapiens, UniProt P15374); test: DUB fluorogenic substrate; format: biochemical; details: read-out: IC50 UCH-L3; substrate LRGG-AFC
T4 sequence (P15374 1-230): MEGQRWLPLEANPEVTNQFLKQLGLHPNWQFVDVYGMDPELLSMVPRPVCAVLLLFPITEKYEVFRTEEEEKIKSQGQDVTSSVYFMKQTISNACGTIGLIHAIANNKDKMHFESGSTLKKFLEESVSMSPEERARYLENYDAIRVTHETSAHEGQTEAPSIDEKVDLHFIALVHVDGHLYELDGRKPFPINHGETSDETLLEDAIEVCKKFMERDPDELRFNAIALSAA

hSENP8 (deNEDDylase) = molecular target: T5, hSENP8 (deNEDDylase) (Homo sapiens, UniProt Q96LD8); test: fluorogenic substrate; format: biochemical; details: read-out: IC50 hSENP8 (deNEDDylase); substrate LRGG-AFC
T5 sequence (Q96LD8 1-212): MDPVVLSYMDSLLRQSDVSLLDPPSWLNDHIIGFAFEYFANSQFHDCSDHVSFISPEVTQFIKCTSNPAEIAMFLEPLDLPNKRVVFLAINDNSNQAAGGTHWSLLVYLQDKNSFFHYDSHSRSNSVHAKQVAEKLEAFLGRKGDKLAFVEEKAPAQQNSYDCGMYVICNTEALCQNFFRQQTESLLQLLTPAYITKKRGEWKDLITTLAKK

hSENP1 = molecular target: T6, hSENP1 (Homo sapiens, UniProt Q9P0U3); test: SENP fluorogenic substrate; format: biochemical; details: read-out: IC50 hSENP1; substrate QTGG-AFC
T6 sequence (Q9P0U3 419-644 limits assumed): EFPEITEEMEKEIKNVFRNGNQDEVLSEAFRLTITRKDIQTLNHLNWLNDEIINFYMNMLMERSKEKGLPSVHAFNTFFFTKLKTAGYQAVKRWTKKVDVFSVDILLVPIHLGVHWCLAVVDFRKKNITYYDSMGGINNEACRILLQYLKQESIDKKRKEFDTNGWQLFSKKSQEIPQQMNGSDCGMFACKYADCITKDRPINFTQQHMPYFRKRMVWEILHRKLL

reversibility of PfSENP1 inhibition (PfSENP1 [3]) | IC50 (hSENP6) [µM] | IC50 (UCH-L3) [µM] | Structure (SMILES) | inhibition of PfSUMO-pro cleavage by recombinant PfSENP1 (PfSENP1 [1]) | inhibition of PfSENP activity in parasite lysates [2] | inhibition of falcipains (residual probe labeling) (falcipains 1/2/3) | IC50 (hSENP2) [µM] | IC50 (PfSENP1 [4]) [µM] | IC50 (hSENP8 (deNEDDylase)) [µM] | IC50 (hSENP1) [µM]
 |  |  | CCN1C(=O)C=CC1=O [NEM, N-ethylmaleimide, reference compound] | cleavage was inhibited | processing activity could be blocked |  |  |  |  | 
irreversible inhibitor | > 100 | ~100 | O=C(O)c1cccc(C(=O)NCc2ccc(C(=O)NNC(=O)[C@H]3O[C@@H]3C(=O)N(Cc3cccc4ccccc34)Cc3cccc4ccccc34)cc2)c1 [VEA-260] | as potent as the original JCP-666 | as potent as the original JCP-666 | did not inhibit any of the falcipains | 3.7 | 16.2 | 9.1 | 7.1
